ChEMBL document CHEMBL5236602, “Synthesis and Characterization of NUC-7738, an Aryloxy Phosphoramidate of 3'-Deoxyadenosine, as a Potential Anticancer Agent” (J Med Chem, 2022)
Calls of active or inactive are those of the source. No cut-off for these calls is given here.

Columns and labels:
Adenosine deaminase [1] = target: T1, Adenosine deaminase (Bos taurus, UniProt P56658); test: Metabolic stability assessed as bovine recombinant adenosine deaminase-mediated 3'-deoxyinosine metabolite formation by measuring shift in maximum absorption at 62.5 uM measured after 2 mins by UV absorption spectra based analysis; format: ADME; conditions: cattle
T1 sequence (P56658 whole entry): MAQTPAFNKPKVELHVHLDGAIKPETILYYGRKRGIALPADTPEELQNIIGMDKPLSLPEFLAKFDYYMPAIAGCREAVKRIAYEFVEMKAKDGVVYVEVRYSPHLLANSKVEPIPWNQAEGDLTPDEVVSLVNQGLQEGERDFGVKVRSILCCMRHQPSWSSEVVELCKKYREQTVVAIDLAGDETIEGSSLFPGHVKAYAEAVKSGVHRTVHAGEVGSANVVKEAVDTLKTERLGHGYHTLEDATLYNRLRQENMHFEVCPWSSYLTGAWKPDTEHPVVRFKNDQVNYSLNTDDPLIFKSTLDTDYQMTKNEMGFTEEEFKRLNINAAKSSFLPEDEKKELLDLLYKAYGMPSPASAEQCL
Summary of the method: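 Bovine recombinant ADA suspension was diluted in phosphate buffer, pH 7.4, and filtered at 0.2 μm. Substrate at 62.5 μM was added to 17 μL of the ADA solution. UV spectra were scanned at 220–350 nm, 2 nm resolution, every 0.1 min for 10 min to 12 h, with an ADA-only blank subtracted. The read-out is the shift of the 265 nm maximum.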

[2] = Stability in human plasma assessed as reduction in parent compound concentration at 20 uM measured after 4 hrs by UPLC-MS/MS analysis; format: ADME, cell-free
Summary of the method: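 Human plasma, with or without 1 μM EHNA as ADA inhibitor, was spiked with 20 μM compound at 37 °C/5% CO2. Samples were quenched in methanol, 1:3 sample:methanol, kept 30 min on ice and centrifuged. The supernatant was dried, reconstituted in 10% acetonitrile and quantified by UPLC-MS/MS over time.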

Leukemic stem cell [3] = test: Cytotoxicity against human leukemic stem cells (Lin-/CD34+/CD38-/CD123+) in myeloid leukemia cell line KG-1a assessed as reduction in LSC population at >1 uM incubated for 72 hrs
CCRF-CEM [4] = test: Cytotoxicity against human CCRF-CEM cells assessed as cell death incubated for 72 hrs by MTS assay; format: functional; conditions: read-out: LC50 (the source's name)
Summary of the method: (§1)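 Contracted MTS assay. Cells seeded the day before treatment and exposed 72 h to nine serial concentrations (3.16-fold steps, top 198 μM), tested in duplicate. MTS added, then 4 h at 37 °C and absorbance read. LC50 is the concentration killing 50% of cells. MI% is the maximum inhibition over the tested range.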

CCRF-CEM [5] = test: Cytotoxicity against human CCRF-CEM cells assessed as maximum cell growth inhibition incubated for 72 hrs by MTS assay relative to control; format: functional
Summary of the method: (§2)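 Cells from the 20-line panel were seeded the day before dosing, then exposed to compound for 72 h. MTS was added, followed by 4 h at 37 °C, and absorbance was read. Nine serial 3.16-fold dilutions were tested, top 198 μM, in duplicate. MI% is the maximum inhibitory effect across the tested concentration range.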

HL-60 [6] = test: Cytotoxicity against human HL-60 cells assessed as cell death incubated for 72 hrs by MTS assay; format: functional; conditions: read-out: LC50 (the source's name); summary of the method: as §1
HL-60 [7] = test: Cytotoxicity against human HL-60 cells assessed as maximum cell growth inhibition incubated for 72 hrs by MTS assay relative to control; format: functional; summary of the method: as §2
KG-1 [8] = test: Cytotoxicity against human KG-1 cells assessed as cell death incubated for 72 hrs by MTS assay; format: functional; summary of the method: as §1
KG-1 [9] = test: Cytotoxicity against human KG-1 cells assessed as maximum cell growth inhibition incubated for 72 hrs by MTS assay relative to control; format: functional; summary of the method: as §2
MOLT-4 [10] = test: Cytotoxicity against human MOLT-4 cells assessed as cell death incubated for 72 hrs by MTS assay; format: functional; conditions: read-out: LC50 (the source's name); summary of the method: as §1
MOLT-4 [11] = test: Cytotoxicity against human MOLT-4 cells assessed as maximum cell growth inhibition incubated for 72 hrs by MTS assay relative to control; format: functional; summary of the method: as §2
K562 [12] = test: Cytotoxicity against human K562 cells assessed as cell death incubated for 72 hrs by MTS assay; format: functional; conditions: read-out: LC50 (the source's name); summary of the method: as §1
K562 [13] = test: Cytotoxicity against human K562 cells assessed as maximum cell growth inhibition incubated for 72 hrs by MTS assay relative to control; format: functional; summary of the method: as §2
HepG2 [14] = test: Cytotoxicity against human HepG2 cells assessed as cell death incubated for 72 hrs by MTS assay; format: functional; conditions: read-out: LC50 (the source's name); summary of the method: as §1
HepG2 [15] = test: Cytotoxicity against human HepG2 cells assessed as maximum cell growth inhibition incubated for 72 hrs by MTS assay relative to control; format: functional; summary of the method: as §2
MCF7 [16] = test: Cytotoxicity against human MCF7 cells assessed as cell death incubated for 72 hrs by MTS assay; format: functional; conditions: read-out: LC50 (the source's name); summary of the method: as §1
MCF7 [17] = test: Cytotoxicity against human MCF7 cells assessed as maximum cell growth inhibition incubated for 72 hrs by MTS assay relative to control; format: functional; summary of the method: as §2
MV4-11 = test: Cytotoxicity against human MV4-11 cells assessed as maximum cell growth inhibition incubated for 72 hrs by MTS assay relative to control; format: functional; summary of the method: as §2
[18] = Prodrug conversion in human CCRF-CEM cells assessed as fold increase in 3'-dATP level at 50 uM incubated for 2 hrs by LC-MS/MS analysis relative to 3'-Deoxyadenosine; format: ADME, cell-based
[19] = Prodrug conversion in human K562 cells assessed as fold increase in 3'-dATP level at 50 uM incubated for 2 hrs by LC-MS/MS analysis relative to 3'-Deoxyadenosine; format: ADME, cell-based; conditions: k562, 2 h
[20] = Prodrug conversion in human HL-60 cells assessed as fold increase in 3'-dATP level at 50 uM incubated for 2 hrs by LC-MS/MS analysis relative to 3'-Deoxyadenosine; format: ADME, cell-based; conditions: hl-60, 2 h
[21] = Prodrug conversion in human RL cells assessed as fold increase in 3'-dATP level at 50 uM incubated for 2 hrs by LC-MS/MS analysis relative to 3'-Deoxyadenosine; format: ADME, cell-based
Adenosine deaminase [22] = target: T1, Adenosine deaminase; test: Metabolic stability assessed as bovine recombinant adenosine deaminase-mediated 3'-deoxyinosine metabolite formation by measuring shift in maximum absorption at 62.5 uM measured upto 2 hrs by UV absorption spectra based analysis; format: ADME; conditions: cattle
RL [23] = test: Potency index, ratio of 3'-Deoxyadenosine LC50 to test compound LC50 for cytotoxicity against human RL cells assessed as cell death incubated for 72 hrs by MTS assay; format: functional
HL-60 [24] = test: Potency index, ratio of 3'-Deoxyadenosine LC50 to test compound LC50 for cytotoxicity against human HL-60 cells assessed as cell death incubated for 72 hrs by MTS assay; format: functional
K562 [25] = test: Potency index, ratio of 3'-Deoxyadenosine LC50 to test compound LC50 for cytotoxicity against human K562 cells assessed as cell death incubated for 72 hrs by MTS assay; format: functional
Jurkat = test: Potency index, ratio of 3'-Deoxyadenosine LC50 to test compound LC50 for cytotoxicity against human Jurkat cells assessed as cell death incubated for 72 hrs by MTS assay; format: functional
CCRF-CEM [26] = test: Potency index, ratio of 3'-Deoxyadenosine LC50 to test compound LC50 for cytotoxicity against human CCRF-CEM cells assessed as cell death incubated for 72 hrs by MTS assay; format: functional
CCRF-CEM [27] = test: Cytotoxicity against deoxynucleotidyl transferase-positive human CCRF-CEM cells assessed as cell death preincubated with adenosine deaminase inhibitor, EHNA for 5 mins followed by compound addition and […]; format: functional, cell-based
RL [28] = test: Cytotoxicity against deoxynucleotidyl transferase-negative human RL cells assessed as cell death preincubated with adenosine deaminase inhibitor, EHNA for 5 mins followed by compound addition and […]; format: functional, cell-based
RL [29] = test: Cytotoxicity against deoxynucleotidyl transferase-negative human RL cells assessed as cell death preincubated with adenosine kinase inhibitor, A-134974 for 5 mins followed by compound addition and […]; format: functional, cell-based
[30] = Prodrug activation assessed as Saccharomyces cerevisiae carboxypeptidase Y-mediated (2R)-2-(((((2S,4R,5R)-5-(6-amino-9H-purin-9-yl)-4-hydroxytetrahydrofuran-2-yl)methoxy)(hydroxy)phosphoryl)amino)propanoic acid formation at 5 mg measured over 1 hr by 31P-NMR analysis
Summary of the method: (§3)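 Prodrug (5 mg) in acetone-d6 with trizma buffer pH 7.6, with a t = 0 31P NMR (202 MHz) reference taken first. Carboxypeptidase Y stock (50 units/mL in trizma pH 7.6) added. 31P NMR spectra recorded over time to follow intermediate and aminoacyl phosphoramidate signals.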

[31] = Prodrug activation assessed as Saccharomyces cerevisiae carboxypeptidase Y-mediated (2R)-2-(((((2S,4R,5R)-5-(6-amino-9H-purin-9-yl)-4-hydroxytetrahydrofuran-2-yl)methoxy)(phenoxy)phosphoryl)amino)propanoic acid formation at 5 mg measured for 4 mins by 31P-NMR analysis; summary of the method: as §3
[32] = Stability in human plasma assessed as reduction in parent compound concentration at 20 uM measured upto 4 hrs by UPLC-MS/MS analysis; format: ADME, cell-free
[33] = Stability in human plasma assessed as reduction in parent compound concentration at 20 uM incubated for 4 hrs in presence of adenosine deaminase inhibitor, EHNA by UPLC-MS/MS analysis; format: ADME, cell-free
[34] = Drug concentration in mouse plasma at 20 uM measured after 30 sec by UPLC-MS/MS analysis; format: ADME, cell-free
[35] = Drug concentration in human plasma at 20 uM measured after 30 sec by UPLC-MS/MS analysis; format: ADME, cell-free
[36] = Drug metabolism in mouse plasma assessed as metabolite formation by measuring reduction in parent compound concentration at 20 uM incubated for 24 hrs in presence of adenosine deaminase inhibitor, EHNA by UPLC/MS/MS analysis; format: ADME, cell-free
Leukemic stem cell [37] = test: Cytotoxicity against human leukemic stem cells (Lin-/CD34+/CD38-/CD123+) in myeloid leukemia cell line KG-1a assessed as preferential cell killing incubated for 72 hrs

For Nc1ncnc2c1ncn2[C@@H]1O[C@H](CO)C[C@H]1O [CORDYCEPIN], the Stability (Adenosine deaminase [1]) was “Unstable”, the Stability [2] was “Unstable” and the Activity (Leukemic stem cell [3]) was “Active”.
For Nc1ncnc2c1ncn2[C@@H]1O[C@H](COP(=O)(NCC(=O)OCc2ccccc2)Oc2ccccc2)C[C@H]1O (some centres not stated), the CC50 (CCRF-CEM [4]) was 14.9 µM, the Imax (CCRF-CEM [5]) was 94% and the CC50 (HL-60 [6]) was 45.2 µM. The Imax (HL-60 [7]) was 82%, the LC50 (KG-1 [8]) was 136.56 µM and the Imax (KG-1 [9]) was 65%. For the same compound, the CC50 (MOLT-4 [10]) was 3.55 µM, the Imax (MOLT-4 [11]) was 93% and the CC50 (K562 [12]) was 15.4 µM. For the same compound, the Imax (K562 [13]) was 92%, the CC50 (HepG2 [14]) was 142 µM and the Imax (HepG2 [15]) was 59%. The CC50 (MCF7 [16]) was 15.5 µM and the Imax (MCF7 [17]) was 87%.
With CC(=O)O[C@H]1C(=O)[C@@]2(C)[C@H]([C@H](OC(=O)c3ccccc3)[C@]3(O)C[C@H](OC(=O)[C@H](O)[C@@H](NC(=O)c4ccccc4)c4ccccc4)C(C)=C1C3(C)C)[C@]1(OC(C)=O)CO[C@@H]1C[C@@H]2O [PACLITAXEL] the Imax (KG-1 [9]) was 89%.
Work on C[C@H](N[P@](=O)(OC[C@@H]1C[C@@H](O)[C@H](n2cnc3c(N)ncnc32)O1)Oc1ccccc1)C(=O)OCc1ccccc1 yielded an Imax (MV4-11) of 100%.
In the case of CCOC(=O)CCc1ccccc1OP(=O)(N[C@@H](C)C(=O)OCc1ccccc1)OC[C@@H]1C[C@@H](O)[C@H](n2cnc3c(N)ncnc32)O1 (some centres not stated), the Imax (KG-1 [9]) is reported as 69%, the “fold change (FC)” value [18] is reported as 2 and the “fold change (FC)” value [19] is reported as 2. For the same compound, the “fold change (FC)” value [20] was 2 and the “fold change (FC)” value [21] was 2.
Compound C[C@H](N[P@@](=O)(OC[C@@H]1C[C@@H](O)[C@H](n2cnc3c(N)ncnc32)O1)Oc1ccccc1)C(=O)OCc1ccccc1 has an Imax (KG-1 [9]) of 90%.
With C[C@H](NP(=O)(OC[C@@H]1C[C@@H](O)[C@H](n2cnc3c(N)ncnc32)O1)Oc1ccccc1)C(=O)OCc1ccccc1 (some centres not stated) [FOSDESDENOSINE SIPALABENAMIDE] the Stability (Adenosine deaminase [22]) was “Stable”, the RatioLC50 (RL [23]) was 3 and the RatioLC50 (HL-60 [24]) was 3. For the same compound, the RatioLC50 (K562 [25]) was 3, the RatioLC50 (Jurkat) was 200 and the RatioLC50 (CCRF-CEM [26]) was 3. For the same compound, the “fold change (FC)” value [18] was 3, the “fold change (FC)” value [19] was 3 and the “fold change (FC)” value [20] was 3. For the same compound, the “fold change (FC)” value [21] was 3, the Activity (CCRF-CEM [27]) was “Active” and the Activity (RL [28]) was “Active”. For the same compound, the Activity (RL [29]) was “Active”, the Drug metabolism [30] was “Metabolite_Detected” and the Drug metabolism [31] was “Metabolite_Detected”. The Stability [32] was “Stable”, the Stability [33] was “Stable” and the concentration at 0.5 min, 20 µM [34] was 0.5 ng/mL. The concentration at 0.5 min, 20 µM [35] was 10000 ng/mL, the Drug metabolism [36] was “Metabolite_Detected” and the Activity (Leukemic stem cell [37]) was “Active”. The Activity (Leukemic stem cell [3]) was “Active”.
